Experimental data: ChEMBL document CHEMBL3244367, “Synthesis and determination of antiviral activity of the 2'(3')-O-methyl derivatives of ribavirin (1-beta-D-ribofuranosyl-1,2,4-triazole-3-carboxamide)” (1977)
≈ marks a conversion by molar mass, not a printed value. Calls of active or inactive are those of the source. The calls are words filed in the database; no cut-off is given here.

Assays:
[1] = system: Human alphaherpesvirus 1; experiment: Antiviral activity against Herpes simplex virus 1 infected in primary rabbit kidney cells assessed as inhibition of virus-induced cytopathogenicity treated immediately after virus adsorption measured 3 days after virus infection; type: functional; details: Human alphaherpesvirus 1, 72 h
How it was run: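 Compound added right after virus adsorption; 100 CCID50 virus per culture. Cytopathogenicity was scored once complete in untreated infected controls. The value is the concentration giving 50% inhibition of viral cytopathogenicity.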

[2] = Inhibition of DNA synthesis in primary rabbit kidney cells assessed as inhibition of [3H]thymidine incorporation into DNA; type: functional; details: Oryctolagus cuniculus, read-out: ID50 (the source's name)
How it was run: (§1)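 Host-cell DNA synthesis in primary rabbit kidney cells, measured as [methyl-3H]thymidine incorporation into DNA. ID50 is the dose inhibiting thymidine incorporation by 50%. The highest concentration tested was 100 μg/mL.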

[3] = system: Vesicular stomatitis virus; experiment: Antiviral activity against Vesicular stomatitis virus infected in primary rabbit kidney cells assessed as inhibition of virus-induced cytopathogenicity treated immediately after virus adsorption measured 2 days after virus infection; type: functional; details: 48 h
[4] = system: Coxsackievirus B4; experiment: Antiviral activity against Coxsackievirus B4 infected in human HeLa cells assessed as inhibition of virus-induced cytopathogenicity treated immediately after virus adsorption measured 2 days after virus infection; type: functional; details: Enterovirus B, 48 h
[5] = system: Poliovirus 1; experiment: Antiviral activity against Poliovirus type 1 infected in human HeLa cells assessed as inhibition of virus-induced cytopathogenicity treated immediately after virus adsorption measured 2 days after virus infection; type: functional; details: Enterovirus C, 48 h
[6] = system: kidney; experiment: Inhibition of DNA synthesis in primary rabbit kidney cells assessed as inhibition of [3H]thymidine incorporation into DNA at 100 ug/mL; type: functional, cell-based; details: Oryctolagus cuniculus; how it was run: as §1

SMILES	MIC50 [1]	IC50 [2]	MIC50 [3]	MIC50 [4]	MIC50 [5]	inhibition [6]
NC(=O)c1ncn([C@@H]2O[C@H](CO)[C@@H](O)[C@H]2O)n1 [RIBAVIRIN]	20 µg/mL (≈ 81.9 µM)	20 µg/mL (≈ 81.9 µM)	70 µg/mL (≈ 287 µM)	40 µg/mL (≈ 164 µM)	40 µg/mL (≈ 164 µM)	
CO[C@H]1[C@@H](O)[C@H](n2cnc(C(N)=O)n2)O[C@@H]1CO	> 200 µg/mL		> 200 µg/mL	> 200 µg/mL	> 200 µg/mL	inactive
CO[C@@H]1[C@H](O)[C@@H](CO)O[C@H]1n1cnc(C(N)=O)n1	> 200 µg/mL		> 200 µg/mL	> 200 µg/mL	> 200 µg/mL	inactive
